According to ChEMBL document CHEMBL1125552, “Synthesis and biological evaluation of novel potent antagonists of the bombesin/gastrin releasing peptide receptor” (1992):
Where a SMILES comes first, the peptide text is derived from it. The star is where a group is joined. X1 = CSCC[C@H](NC[C@H](CC(C)C)N*)C(N)=O; X2 = CC(=O)NC[C@H](CC(C)C)N*; For = O=C*

Columns and labels:
Type in all cases: functional
[1] = target: Gastrin-releasing peptide receptor (Rattus norvegicus) (UniProt P52500); assay: Tested for the inhibition of Bombesin-stimulated amylase release at 50 nM concentration in rat pranceatic acini
Sequence of Gastrin-releasing peptide receptor (Rattus norvegicus) (P52500 whole entry): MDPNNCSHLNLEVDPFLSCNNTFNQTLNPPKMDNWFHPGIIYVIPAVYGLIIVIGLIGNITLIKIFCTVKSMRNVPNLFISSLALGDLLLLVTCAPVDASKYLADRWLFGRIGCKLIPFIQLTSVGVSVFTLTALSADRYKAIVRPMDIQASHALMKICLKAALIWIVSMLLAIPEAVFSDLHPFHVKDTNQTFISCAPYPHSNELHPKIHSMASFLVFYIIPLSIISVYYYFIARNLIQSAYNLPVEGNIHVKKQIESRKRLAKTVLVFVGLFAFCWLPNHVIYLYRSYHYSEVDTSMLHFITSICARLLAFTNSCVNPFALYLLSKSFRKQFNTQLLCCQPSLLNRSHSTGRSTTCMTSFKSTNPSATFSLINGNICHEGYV
Method in brief: (§1)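 Dispersed rat pancreatic acini prepared by collagenase digestion (300 units/20 mL), washed through 4% BSA. Incubated 30 min at 37 °C under 100% oxygen in HEPES buffer (pH 7.4) with 0.5 mM CaCl₂, 1% albumin and trypsin inhibitor, with peptide plus 0.2 nM BN. Amylase (Phadebas test) released, as percent of initial acinar content, normalized to BN alone; triplicate measurements.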

[2] = target: Gastrin-releasing peptide receptor (Rattus norvegicus) (UniProt P52500); assay: Tested for the inhibition of Bombesin-stimulated amylase release at 5 uM concentration in rat pranceatic acini; method in brief: as §1
[3] = target: Gastrin-releasing peptide receptor (Rattus norvegicus) (UniProt P52500); assay: Tested for the inhibition of bombesin-stimulated amylase release in rat pranceatic acini; method in brief: as §1
[4] = target: Gastrin-releasing peptide receptor (Rattus norvegicus) (UniProt P52500); assay: Tested for the inhibition of Bombesin-stimulated amylase release at 5 uM concentration in the presence of 0.2 nM of bombesin in rat pranceatic acini; method in brief: as §1
[5] = target: Gastrin-releasing peptide receptor (Rattus norvegicus) (UniProt P52500); assay: Tested for the inhibition of Bombesin-stimulated amylase release in the presence of 0.2 nM of bombesin in rat pranceatic acini; method in brief: as §1
[6] = target: Gastrin-releasing peptide receptor (Rattus norvegicus) (UniProt P52500); assay: Tested for the inhibition of Bombesin-stimulated amylase release at 50 nM concentration in the presence of 0.2 nM of bombesin in rat pranceatic acini; method in brief: as §1

Row | SMILES | Release [1] [%] | Release [2] [%] | Release [3] [%] | Release [4] [%] | Release [5] [%] | Release [6] [%]
1 | CSCC[C@H](NC[C@H](CC(C)C)NC(=O)[C@H](Cc1c[nH]cn1)NC(=O)CNC(=O)[C@@H](NC(=O)[C@H](C)NC(=O)[C@H](Cc1c[nH]c2ccccc12)NC(=O)[C@H](N)Cc1ccccc1)C(C)C)C(N)=O | 5.3 | 5.7 | 5.3 | 13.1 | 18.3 | 19.6
2 | CSCC[C@@H](C(N)=O)N(C=O)C[C@H](CC(C)C)NC(=O)[C@H](Cc1c[nH]cn1)NC(=O)CNC(=O)[C@@H](NC(=O)[C@H](C)NC(=O)[C@H](Cc1c[nH]c2ccccc12)NC(=O)[C@H](Cc1c[nH]cn1)NC(=O)[C@H](N)Cc1ccccc1)C(C)C | – | 10.3 | 3.7 | 13 | 10.4 | –
3 | CC(C)C[C@@H](CN[C@@H](CC(C)C)C(N)=O)NC(=O)[C@H](Cc1c[nH]cn1)NC(=O)CNC(=O)[C@@H](NC(=O)[C@H](C)NC(=O)[C@H](Cc1c[nH]c2ccccc12)NC(=O)[C@H](CCC(N)=O)NC(=O)[C@H](CC(N)=O)NC(=O)CNC(=O)[C@H](CC(C)C)NC(=O)[C@H](CCCN=C(N)N)NC(=O)[C@H](CCC(N)=O)NC(=O)[C@@H]1CCC(=O)N1)C(C)C | 3 | 2.7 | 2.8 | 6.2 | 17.4 | 11.6
4 | CSCC[C@H](NC[C@H](CC(C)C)NC(=O)[C@H](Cc1c[nH]cn1)NC(=O)CNC(=O)[C@@H](NC(=O)[C@H](C)NC(=O)[C@H](Cc1c[nH]c2ccccc12)NC(=O)[C@H](CC(N)=O)NC(=O)CN)C(C)C)C(N)=O | 7.6 | 6.5 | 5.1 | 24.5 | 19.3 | 22.7
5 | CSCC[C@@H](C(N)=O)N(C=O)C[C@H](CC(C)C)NC(=O)[C@H](Cc1c[nH]cn1)NC(=O)CNC(=O)[C@@H](NC(=O)[C@H](C)NC(=O)[C@H](Cc1c[nH]c2ccccc12)NC(=O)[C@H](Cc1c[nH]cn1)NC(=O)[C@@H](Cc1ccccc1)NC(=O)CN)C(C)C | – | 13.3 | 3.7 | 11.6 | 10.4 | –
6 | CC(=O)NC[C@H](CC(C)C)NC(=O)[C@H](Cc1c[nH]cn1)NC(=O)CNC(=O)[C@@H](NC(=O)[C@H](C)NC(=O)[C@H](Cc1cn(C=O)c2ccccc12)NC(=O)[C@H](Cc1c[nH]cn1)NC(=O)[C@H](CCC(N)=O)NC(C)=O)C(C)C (Ac-QHW(For)AVGH-X2) | – | – | 3.2 | 12.5 | 16 | 15.8
7 | CN[C@H](Cc1ccccc1)C(=O)N[C@@H](Cc1c[nH]c2ccccc12)C(=O)N[C@@H](C)C(=O)N[C@H](C(=O)NCC(=O)N[C@@H](Cc1c[nH]cn1)C(=O)N[C@H](CN[C@@H](CCSC)C(N)=O)CC(C)C)C(C)C | 7.2 | 12.2 | 6.4 | 14.3 | 21.2 | 16
8 | CC(=O)NC[C@H](CC(C)C)NC(=O)[C@H](Cc1c[nH]cn1)NC(=O)CNC(=O)[C@@H](NC(=O)[C@H](C)NC(=O)[C@H](Cc1cn(C=O)c2ccccc12)NC(=O)[C@H](Cc1c[nH]cn1)NC(=O)[C@H](N)Cc1ccccc1)C(C)C | – | 3.1 | 3.2 | 4.8 | 20.3 | 16.2
9 | CC(=O)NC[C@H](CC(C)C)NC(=O)[C@H](Cc1c[nH]cn1)NC(=O)CNC(=O)[C@@H](NC(=O)[C@H](C)NC(=O)[C@H](Cc1c[nH]c2ccccc12)NC(=O)[C@H](CCC(N)=O)NC(=O)[C@@H](Cc1ccccc1)NC(C)=O)C(C)C | – | – | 3 | 4.3 | 16.5 | 14.8
10 | CSCC[C@H](NC[C@H](CC(C)C)NC(=O)[C@H](Cc1c[nH]cn1)NC(=O)CNC(=O)[C@@H](NC(=O)[C@H](C)NC(=O)[C@@H](N)Cc1c[nH]c2ccccc12)C(C)C)C(N)=O (H-WAVGH-X1) | 5.4 | 5.3 | 4.9 | 18.1 | 17.6 | 20.8
11 | CC(=O)NC[C@H](CC(C)C)NC(=O)[C@H](Cc1c[nH]cn1)NC(=O)CNC(=O)[C@@H](NC(=O)[C@H](C)NC(=O)[C@H](Cc1c[nH]c2ccccc12)NC(=O)[C@H](CCC(N)=O)NC(=O)[C@H](N)Cc1ccccc1)C(C)C | – | – | 3.3 | 3.6 | 14.6 | 10.3
12 | CN[C@H](Cc1ccccc1)C(=O)N[C@@H](Cc1c[nH]cn1)C(=O)N[C@@H](Cc1c[nH]c2ccccc12)C(=O)N[C@@H](C)C(=O)N[C@H](C(=O)NCC(=O)N[C@@H](Cc1c[nH]cn1)C(=O)N[C@@H](CC(C)C)CN(C=O)[C@@H](CCSC)C(N)=O)C(C)C | – | 9.1 | 3.5 | 12.9 | 9.4 | –
13 | CN[C@@H](Cc1ccccc1)C(=O)N[C@@H](Cc1c[nH]cn1)C(=O)N[C@@H](Cc1c[nH]c2ccccc12)C(=O)N[C@@H](C)C(=O)N[C@H](C(=O)NCC(=O)N[C@@H](Cc1c[nH]cn1)C(=O)N[C@@H](CC(C)C)CN(C=O)[C@@H](CCSC)C(N)=O)C(C)C | – | 9 | 3.5 | 9.9 | 9.4 | –

Results, then the molecule that gave them:

Row | Release [1] [%] | Release [2] [%] | Release [3] [%] | Release [4] [%] | Release [5] [%] | Release [6] [%] | SMILES
14 | – | 3.6 | 3.6 | 8.2 | 14.4 | 14.5 | CC(=O)NC[C@H](CC(C)C)NC(=O)[C@H](Cc1c[nH]cn1)NC(=O)CNC(=O)[C@@H](NC(=O)[C@H](C)NC(=O)[C@H](Cc1c[nH]c2ccccc12)NC(=O)[C@H](Cc1c[nH]cn1)NC(=O)[C@@H](N)CCC(N)=O)C(C)C (H-QHWAVGH-X2)
15 | 4.7 | 4.7 | 4.8 | 16.1 | 17.8 | 17.9 | CSCC[C@H](NC[C@H](CC(C)C)NC(=O)[C@H](Cc1c[nH]cn1)NC(=O)CNC(=O)[C@@H](NC(=O)[C@H](C)NC(=O)[C@H](Cc1c[nH]c2ccccc12)NC(C)=O)C(C)C)C(N)=O (Ac-WAVGH-X1)
16 | – | 3 | 3 | 3.4 | 15.7 | 9 | CC(=O)NC[C@H](CC(C)C)NC(=O)[C@H](Cc1c[nH]cn1)NC(=O)CNC(=O)[C@@H](NC(=O)[C@H](C)NC(=O)[C@H](Cc1c[nH]c2ccccc12)NC(=O)[C@H](Cc1c[nH]cn1)NC(=O)[C@H](N)Cc1ccccc1)C(C)C
17 | – | 9.2 | 3.5 | 13.1 | 9.4 | – | CSCC[C@@H](C(N)=O)N(C=O)C[C@H](CC(C)C)NC(=O)[C@H](Cc1c[nH]cn1)NC(=O)CNC(=O)[C@@H](NC(=O)[C@H](C)NC(=O)[C@H](Cc1c[nH]c2ccccc12)NC(=O)[C@H](Cc1c[nH]cn1)NC(=O)[C@H](CC(N)=O)NC(=O)CN)C(C)C
18 | – | 3.6 | 2.9 | 3.7 | 20.2 | 16.7 | CC(=O)NC[C@H](CC(C)C)NC(=O)[C@H](Cc1c[nH]cn1)NC(=O)CNC(=O)[C@@H](NC(=O)[C@H](C)NC(=O)[C@H](Cc1c[nH]c2ccccc12)NC(=O)[C@H](Cc1c[nH]cn1)NC(=O)[C@@H](Cc1ccccc1)NC(C)=O)C(C)C
19 | 5.1 | 6 | 5.3 | 6.3 | 17.4 | 6.3 | CCCCC[C@H](CC(C)C)NC(=O)[C@H](Cc1c[nH]cn1)NC(=O)CNC(=O)[C@@H](NC(=O)[C@H](C)NC(=O)[C@H](Cc1c[nH]c2ccccc12)NC(=O)[C@@H](Cc1c[nH]cn1)NC(=O)C(C)(C)C)C(C)C
20 | – | 3.6 | 3.1 | 4 | 15.9 | 12.2 | CC(=O)NC[C@H](CC(C)C)NC(=O)[C@H](Cc1c[nH]cn1)NC(=O)CNC(=O)[C@@H](NC(=O)[C@H](C)NC(=O)[C@H](Cc1c[nH]c2ccccc12)NC(=O)[C@H](Cc1c[nH]cn1)NC(=O)[C@H](CCC(N)=O)NC(C)=O)C(C)C (Ac-QHWAVGH-X2)
